ChEMBL document CHEMBL4680077, “Differentiation of skeletal osteogenic progenitor cells to osteoblasts with 3,4-diarylbenzopyran based amide derivatives: Novel osteogenic agents” (Eur J Med Chem, 2016)
Calls of active or inactive are those of the source. No cut-off for these calls is given here.

Experiments:
[1] = Acute toxicity in Swiss albino mouse assessed as absolute liver weight at 1000 mg/kg, po measured after 7 days (reference value: 1.11 +/- 0.04 g); type: organism-based; details: in vivo, 168 h, time 7 day
[2] = Acute toxicity in Swiss albino mouse assessed as body weight at 5 mg/kg, po observed on day 1 (reference value: 20.38 +/- 0.24 g); type: organism-based; details: in vivo, 24 h, time 1 day
[3] = Acute toxicity in Swiss albino mouse assessed as eosinophil count at 5 mg/kg, po measured after 7 days (reference value: 6.34 +/- 1.04 %); type: organism-based; details: in vivo, 168 h, time 7 day
[4] = Acute toxicity in Swiss albino mouse assessed as absolute kidney weight at 5 mg/kg, po measured after 7 days (reference value: 0.29 +/- 0.02 g); type: organism-based; details: in vivo, 168 h, time 7 day
[5] = Acute toxicity in Swiss albino mouse assessed as creatinine level at 300 mg/kg, po measured after 7 days (reference value: 0.97 +/- 0.07 mg/dL); type: organism-based; details: in vivo, 168 h, time 7 day
[6] = Acute toxicity in Swiss albino mouse assessed as absolute uterus weight at 5 mg/kg, po measured after 7 days (reference value: 0.27+/- 0.07 g); type: organism-based; details: in vivo, 168 h, time 7 day
[7] = Acute toxicity in Swiss albino mouse assessed as relative lung weight at 300 mg/kg, po measured after 7 days (reference value: 0.70 +/- 0.08 %); type: organism-based; details: in vivo, 168 h, time 7 day
[8] = Acute toxicity in Swiss albino mouse assessed as body weight at 50 mg/kg, po observed on day 1 (reference value: 20.38 +/- 0.24 g); type: organism-based; details: in vivo, 24 h, time 1 day
[9] = Acute toxicity in Swiss albino mouse assessed as malondialdehyde level at 1000 mg/kg, po measured after 7 days (reference value: 0.14 +/- 0.01 nM/mg); type: organism-based; details: in vivo, 168 h, time 7 day
[10] = Acute toxicity in Swiss albino mouse assessed as monocyte count at 50 mg/kg, po measured after 7 days (reference value: 12.58 +/- 2.86 %); type: organism-based; details: in vivo, 168 h, time 7 day
[11] = Acute toxicity in Swiss albino mouse assessed as relative spleen weight at 1000 mg/kg, po measured after 7 days (reference value: 0.73 +/- 0.14 %); type: organism-based; details: in vivo, 168 h, time 7 day
[12] = Acute toxicity in Swiss albino mouse assessed as mortality at 5 to 1000 mg/kg, po measured after 7 days; type: organism-based; details: in vivo, 168 h, dose 5-1000 mg/kg, time 7 day
In short: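 Acute oral toxicity per OECD guidelines 420, 423 and 425. Swiss albino mice received a single oral dose at 5, 50, 300 or 1000 mg kg1 body weight, with vehicle controls. Animals were watched for morbidity, mortality and observational changes over 7 days. Tail-vein blood was then taken for hematology and serum biochemistry. Organs were inspected at sacrifice. n = 6 per group.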

[13] = Acute toxicity in Swiss albino mouse assessed as absolute liver weight at 50 mg/kg, po measured after 7 days (reference value: 1.11 +/- 0.04 g); type: organism-based; details: in vivo, 168 h, time 7 day
[14] = Acute toxicity in Swiss albino mouse assessed as relative ovary weight at 300 mg/kg, po measured after 7 days (reference value: 0.07 +/- 0.02 %); type: organism-based; details: in vivo, 168 h, time 7 day
[15] = Acute toxicity in Swiss albino mouse assessed as SGOT level at 5 mg/kg, po measured after 7 days (reference value: 31.99 +/- 3.37 U/L); type: organism-based; details: in vivo, 168 h, time 7 day
[16] = Acute toxicity in Swiss albino mouse assessed as malondialdehyde level at 50 mg/kg, po measured after 7 days (reference value: 0.14 +/- 0.01 nM/mg); type: organism-based; details: in vivo, 168 h, time 7 day
[17] = Acute toxicity in Swiss albino mouse assessed as tissue protein level at 50 mg/kg, po measured after 7 days (reference value: 0.029 +/- 0.004 mg/ml); type: organism-based; details: in vivo, 168 h, time 7 day
[18] = Acute toxicity in Swiss albino mouse assessed as RBC count at 300 mg/kg, po measured after 7 days (Rvb =6.0 +/- 0.28 million/mm3); type: organism-based; details: in vivo, 168 h, time 7 day
[19] = Acute toxicity in Swiss albino mouse assessed as WBC count per thousand/mm3 at 50 mg/kg, po measured after 7 days (reference value: 6.84 +/- 0.83 /mm3); type: organism-based; details: in vivo, 168 h, time 7 day
[20] = Acute toxicity in Swiss albino mouse assessed as body weight at 1000 mg/kg, po observed on day 1 (reference value: 20.38 +/- 0.24 g); type: organism-based; details: in vivo, 24 h, time 1 day
[21] = Acute toxicity in Swiss albino mouse assessed as relative ovary weight at 50 mg/kg, po measured after 7 days (reference value: 0.07 +/- 0.02 %); type: organism-based; details: in vivo, 168 h, time 7 day
[22] = Half life in Sprague-Dawley rat at 1 mg/kg, po measured upto 24 hrs by LC-MS/MS analysis; type: ADME, organism-based; details: in vivo
In short: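 Female Sprague-Dawley rats (n = 4), fasted overnight 12–14 h, dosed orally at 1 mg kg-1 as a 0.25% CMC suspension and fed 3 h post-dose. Retro-orbital blood was taken from 0.25 to 24 h. Plasma was hexane-extracted and assayed by LC-MS/MS. Cmax and Tmax were read from the data; other parameters came from non-compartmental analysis. Mean ± S.D.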

[23] = Acute toxicity in Swiss albino mouse assessed as absolute heart weight at 5 mg/kg, po measured after 7 days (reference value: 0.12 g); type: organism-based; details: in vivo, 168 h, time 7 day
[24] = Acute toxicity in Swiss albino mouse assessed as SGOT level at 50 mg/kg, po measured after 7 days (reference value: 31.99 +/- 3.37 U/L); type: organism-based; details: in vivo, 168 h, time 7 day
[25] = Acute toxicity in Swiss albino mouse assessed as SGPT level at 50 mg/kg, po measured after 7 days (reference value: 14.04 +/- 1.45 U/L); type: organism-based; details: in vivo, 168 h, time 7 day
[26] = Acute toxicity in Swiss albino mouse assessed as RBC count at 50 mg/kg, po measured after 7 days (Rvb =6.0 +/- 0.28 million/mm3); type: organism-based; details: in vivo, 168 h, time 7 day
[27] = Acute toxicity in Swiss albino mouse assessed as body weight at 5 mg/kg, po measured on day 7 (reference value: 22.75 +/- 0.38 g); type: organism-based; details: in vivo, 168 h, time 7 day
[28] = Acute toxicity in Swiss albino mouse assessed as reduced GSH level at 1000 mg/kg, po measured after 7 days (reference value: 18.20 +/- 1.56 ug/mg of protein); type: organism-based; details: in vivo, 168 h, time 7 day
Calvarial osteoblast = experiment: Induction of osteoblast differentiation in mouse calvarial osteoblast assessed as increase in ALP activity using PNPP as substrate at 1 pM incubated for 48 hrs by spectrophotometric analysis; type: functional, cell-based
[29] = Acute toxicity in Swiss albino mouse assessed as absolute kidney weight at 300 mg/kg, po measured after 7 days (reference value: 0.29 +/- 0.02 g); type: organism-based; details: in vivo, 168 h, time 7 day
[30] = Acute toxicity in Swiss albino mouse assessed as absolute brain weight at 1000 mg/kg, po measured after 7 days (reference value: 0.37 +/- 0.02 g); type: organism-based; details: in vivo, 168 h, time 7 day
[31] = Acute toxicity in Swiss albino mouse assessed as absolute ovary weight at 5 mg/kg, po measured after 7 days (reference value: 0.04+/- 0.02 g); type: organism-based; details: in vivo, 168 h, time 7 day
[32] = Acute toxicity in Swiss albino mouse assessed as albumin level at 50 mg/kg, po measured after 7 days (reference value: 3.24 +/- 0.30 g/dL); type: organism-based; details: in vivo, 168 h, time 7 day
[33] = Volume of distribution in Sprague-Dawley rat at 1 mg/kg, iv measured upto 24 hrs by LC-MS/MS analysis; type: ADME, organism-based; details: in vivo

## CCCCN(C)C(=O)CCCCOc1ccc([C@H]2c3ccc(OC)cc3OC(C)(C)[C@@H]2c2ccccc2)cc1
[1]
  Activity: 1.07 g
[2]
  Activity: 20.65 g
[3]
  Activity: 8.35%
[4]
  Activity: 0.28 g
[5]
  Activity: 0.97 mg/dL
[6]
  Activity: 0.3 g
[7]
  Activity: 0.73%
[8]
  Activity: 20.38 g
[9]
  Activity: 0.16 nM/mg
[10]
  Activity: 12.35%
[11]
  Activity: 0.5%
[12]
  Activity: Non-Toxic
[13]
  Activity: 1.23 g
[14]
  Activity: 0.29%
[15]
  Activity: 33.05 U/L
[16]
  Activity: 0.14 nM/mg
[17]
  Activity: 0.036 mg/mL
[18]
  Activity: 7.31 million/mm3
[19]
  Activity: 5.69 /mm3
[20]
  Activity: 18.42 g
[21]
  Activity: 0.33%
[22]
  half-life: 3.62 h
[23]
  Activity: 0.12 g
[24]
  Activity: 40.13 U/L
[25]
  Activity: 17.18 U/L
[26]
  Activity: 8.16 million/mm3
[27]
  Activity: 24.25 g
[28]
  Activity: 13.98 µg/mg
Calvarial osteoblast
  Activity: Active
[29]
  Activity: 0.27 g
[30]
  Activity: 0.33 g
[31]
  Activity: 0.07 g
[32]
  Activity: 2.77 g/dL
[33]
  Vd: 5.61 L/kg
